Test [1] concerns BALL-1. The test can be described thus: Induction of apoptosis in human BALL-1 cells at 5 uM pretreated with GSH for 1.5 hrs followed by compound addition and measured after 24 hrs by annexin-V-FITC and PI staining based flow cytometry analysis. The test is classed as functional, cell-based. An outline of the steps: (§1)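 BALL-1 cells (2×10⁵) pretreated 1.5 h at 37 °C with DMSO, 250 μM DTT, 1.5 mM GSH or 250 μM NAC, then ±5 μM compound for 24 h. Stained with annexin V-FITC (HEPES–NaOH/NaCl/CaCl2 buffer pH 7.4, 10 min), then 2 μg/mL PI; flow cytometry. Late apoptotic (annexin V+/PI+) percentage; octuplicate, mean ± SD, Tukey HSD.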

Test [2] has as its system BALL-1. The test can be described thus: Induction of ROS production in human BALL-1 cells incubated for 30 mins by DCFH-DA staining based flow cytometry analysis. In kind it is functional, cell-based. The note with it: dose 1-10 µM. An outline of the steps:
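Cells (2×10⁵) loaded with 10 μM DCFH-DA for 10 min, then exposed to 1, 5 or 10 μM compound, DMSO vehicle, or 50 μM H2O2 for 30 min. Pellets resuspended in PBS; DCF fluorescence by flow cytometry (ex 488/em 530 nm). Fluorescence normalized to control; mean of two independent measurements, error as range.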

In test [3] the test system is BALL-1. Briefly: Induction of apoptosis in human BALL-1 cells at 5 uM pretreated with DTT for 1.5 hrs followed by compound addition and measured after 24 hrs by annexin-V-FITC and PI staining based flow cytometry analysis. The test is classed as functional, cell-based. An outline of the steps:
as §1

Test [4] relates to BALL-1. Briefly: Induction of apoptosis in human BALL-1 cells at 5 uM pretreated with NAC for 1.5 hrs followed by compound addition and measured after 24 hrs by annexin-V-FITC and PI staining based flow cytometry analysis. The test is classed as functional, cell-based. An outline of the steps: as §1
Test [5] has as its system BALL-1. Briefly: Cytotoxicity against human BALL-1 cells assessed as reduction in cell viability incubated for 24 hrs by WST-8 assay. In kind it is functional, cell-based. The note with it: BALL-1, 24 h. An outline of the steps: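 BALL-1 cells (RPMI 1640, 10% FBS, 37 °C, 5% CO2) seeded at 10,000 cells/well, exposed to a concentration range for 24 h, 0.1% DMSO. WST-8 reagent added, 2 h at 37 °C, absorbance 450 nm. Growth inhibition taken as sample/control absorbance ratio; IC50 reported as mean ± SD.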

Test [6] addresses Peroxiredoxin-1 (Homo sapiens) (UniProt Q06830). The test can be described thus: Retention of chaperone activity of oxidized Prx1 (unknown origin) assessed as decrease in heat-induced citrate synthase aggregation at 25 uM incubated for 20 mins by light scattering assay.
The target is the same in test [7]. Briefly: Inhibition of recombinant Prx1 (unknown origin) assessed as reduction in peroxidase activity at 50 uM incubated for 30 mins followed by H2O2 addition and measured after 20 mins by PEROXsay assay kit method relative to control; values are per cent of control. The note with it: time 50.0 min.
Test [8] shares this target. The test can be described thus: Binding affinity to recombinant wild type Prx1 (unknown origin) expressed in human HEK293T cells at 1 uM incubated for 20 hrs by Western blot analysis.

Structures are written as SMILES. Calls of active or inactive are those of the source. No cut-off for these calls is given here.

Sequence of Peroxiredoxin-1 (Homo sapiens) (Q06830 whole entry, looked up): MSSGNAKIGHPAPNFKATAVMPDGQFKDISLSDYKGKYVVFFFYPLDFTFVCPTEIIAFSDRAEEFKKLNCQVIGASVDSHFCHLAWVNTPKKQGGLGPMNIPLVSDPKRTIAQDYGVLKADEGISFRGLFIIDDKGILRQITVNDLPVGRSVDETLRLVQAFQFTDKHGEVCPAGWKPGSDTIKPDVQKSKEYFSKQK

As for `CCCCCCCCCCCC(=O)[C@]12O[C@H]1C(C)(O)NC2=O` (stereo partly specified), the result in test [1], in test [3] and in test [4] was inactive. For the same compound, in test [2], the Activity entry was “Dose-Dependent Effect”. Besides, in test [5], the 50% inhibitory concentration (IC50) was 4410 nM. Further, the outcome in test [6] was Active. Also, the residual activity in test [7] came out at 56%.

As to `CC1(O)NC(=O)[C@@]2(C(=O)CCCCCCCCCCCNC(=O)CCCC[C@@H]3SC[C@@H]4NC(=O)N[C@@H]43)O[C@@H]12` (stereo partly specified), the result in test [8] was Active.

Regarding `[O-][n+]1c(CBr)c(CBr)[n+]([O-])c2ccccc21`, the IC50 in test [5] came out at 1050 nM. Further, the outcome in test [6] was Active. For the same compound, in test [7], the residual activity amounted to 33%.

The values above are taken from ChEMBL document CHEMBL4811274, “Epo-C12 inhibits peroxiredoxin 1 peroxidase activity” (Bioorg Med Chem, 2021).
